A word on the Ki: it is the dissociation constant of the complex between target and ligand, obtained from inhibition or displacement. A high value points to a looser hold on the target.

For experiment [1], the target named is T1, Cannabinoid receptor 1 (Homo sapiens, UniProt P21554). The experiment can be described thus: Binding affinity was determined for Cannabinoid receptor 1.
Experiment [2] has as its target T1, Cannabinoid receptor 1. Nature of the experiment: Compound was tested for inhibition of Adenylyl cyclase in cannabinoid receptor 1 (CB1).
Experiment [3] deals with Cannabinoid receptor (Homo sapiens) (UniProt P34972+P21554). The experiment can be described thus: Ratio of Ki of CB1 receptor to that of CB2 receptor. Type of experiment: protein assay.
Experiment [4] addresses T2, Cannabinoid receptor 2 (Homo sapiens, UniProt P34972). The experiment can be described thus: Binding affinity was determined for cannabinoid receptor 2. An outline of the steps: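 Radioligand displacement on P2 membrane preparations, filtration method. Test compounds kept as 1 mg/mL stocks in absolute ethanol at -20 °C. Displacement curves came from incubating the drugs with 1 nM [³H][…].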

The target in experiment [5] is T2, Cannabinoid receptor 2. Nature of the experiment: Binding affinity was determined for Cannabinoid receptor 2. An outline of the steps: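 Radioligand displacement on P2 membrane preparations, filtration method. Test compounds kept as 1 mg/mL stocks in absolute ethanol at -20 °C.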

The structures appear in SMILES notation.

Chain of Cannabinoid receptor (Homo sapiens) (P21554 whole entry, looked up): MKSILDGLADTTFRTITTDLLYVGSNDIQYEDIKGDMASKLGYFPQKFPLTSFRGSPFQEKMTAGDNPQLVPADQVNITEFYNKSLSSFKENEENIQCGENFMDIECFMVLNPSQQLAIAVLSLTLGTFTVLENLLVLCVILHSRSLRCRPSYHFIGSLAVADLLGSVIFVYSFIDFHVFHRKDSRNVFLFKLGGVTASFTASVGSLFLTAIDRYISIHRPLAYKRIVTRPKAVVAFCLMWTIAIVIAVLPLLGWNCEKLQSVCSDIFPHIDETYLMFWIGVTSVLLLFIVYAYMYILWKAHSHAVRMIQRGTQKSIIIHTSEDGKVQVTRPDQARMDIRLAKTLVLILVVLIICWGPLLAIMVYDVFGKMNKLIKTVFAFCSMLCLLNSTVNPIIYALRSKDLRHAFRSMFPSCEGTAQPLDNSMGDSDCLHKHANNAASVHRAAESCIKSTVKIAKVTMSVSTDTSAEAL
Chain of Cannabinoid receptor (Homo sapiens) (P34972 whole entry, looked up): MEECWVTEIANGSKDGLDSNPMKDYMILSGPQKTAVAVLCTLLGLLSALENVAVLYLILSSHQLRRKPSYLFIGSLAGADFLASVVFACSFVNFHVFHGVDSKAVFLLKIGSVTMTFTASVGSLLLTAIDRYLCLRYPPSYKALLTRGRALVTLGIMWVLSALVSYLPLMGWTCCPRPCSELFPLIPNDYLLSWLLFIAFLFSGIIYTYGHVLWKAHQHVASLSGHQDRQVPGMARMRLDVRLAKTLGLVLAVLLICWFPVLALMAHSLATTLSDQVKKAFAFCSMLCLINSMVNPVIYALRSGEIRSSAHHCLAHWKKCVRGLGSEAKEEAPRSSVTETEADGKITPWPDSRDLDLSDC
T1 sequence (P21554 whole entry): as the sequence (P21554 whole entry, looked up) above
T2 sequence (P34972 whole entry): as the sequence (P34972 whole entry, looked up) above

`CCCCCCC(C)(C)c1cc(O)c2c(c1)OC(C)(C)c1ccc(C)cc1-2`: the Ki at Cannabinoid receptor 1 [1] worked out at 1 nM; on Cannabinoid receptor 1 [2] it was 2 nM; on Cannabinoid receptor 2 [4], 2.24 nM. For the same compound, the Ratio in experiment [3] was found to be 0.4.
Turning to `CCCCCCC(C)(C)c1ccc2c(c1)OC(C)(C)c1ccc(CO)cc1-2`, the results for the inhibition constant (Ki) at Cannabinoid receptor 1 [1] and on Cannabinoid receptor 2 [5] were 2 nM and 1 nM, respectively. In addition, in experiment [3], the Ratio was 2.
As for `CCCC(C)(C)c1cc(O)c2c(c1)OC(C)(C)c1ccc(C)cc1-2`, the inhibition constant Ki stood at 42 nM on Cannabinoid receptor 1 [1] and 6 nM at Cannabinoid receptor 2 [5]. Moreover, the Ratio in experiment [3] turned out to be 7.
For `CCCCCCC(C)(C)c1cc(OC)c2c(c1)OC(C)(C)c1ccc(C(=O)OCCC)cc1-2`, the Ki is 1730 nM at Cannabinoid receptor 1 [1] and 214 nM at Cannabinoid receptor 2 [5]. For the same compound, the Ratio in experiment [3] came out at 8.1.
Consider `CCCCCCC(C)(C)c1cc(O)c2c(c1)OC(C)(C)c1ccc(CO)cc1-2`, for which, on Cannabinoid receptor 1 [1], the inhibition constant Ki was determined as 0.1 nM. The Ratio in experiment [3] was determined as 0.5.
`CCCCCCC(C)(C)c1cc(OC)c2c(c1)OC(C)(C)c1ccc(C(=O)OCc3ccccc3)cc1-2`: the Ki at Cannabinoid receptor 1 [1] and on Cannabinoid receptor 2 [5] was > 10000 nM each time.
As for `CCCC(C)(C)c1ccc2c(c1)OC(C)(C)c1ccc(CO)cc1-2`, in experiment [3], the Ratio came out at 3. On Cannabinoid receptor 2 [5], this compound came in with an inhibition constant Ki of 67 nM.
For the compound `CCCCCCC(C)(C)c1cc(OC)c2c(c1)OC(C)(C)c1ccc(C(=O)OCc3ccc4ccccc4c3)cc1-2`, the inhibition constant (Ki) on Cannabinoid receptor 1 [1] and at Cannabinoid receptor 2 [5] was > 10000 nM throughout.
Take `CCCCCCC(C)(C)c1cc(OC)c2c(c1)OC(C)(C)c1ccc(C)cc1-2`: the Ki on Cannabinoid receptor 1 [1] stood at 681 nM; at Cannabinoid receptor 2 [5], 286 nM. The Ratio in experiment [3] worked out at 2.4.
For `CCCCCCOC(=O)c1ccc2c(c1)-c1c(OC)cc(C(C)(C)CCCCCC)cc1OC2(C)C`, the inhibition constant Ki at Cannabinoid receptor 1 [1] and on Cannabinoid receptor 2 [5] was > 10000 nM each time.
As for `CCCCCCC(C)(C)c1cc(OC)c2c(c1)OC(C)(C)c1ccc(C(=O)OC(C)C)cc1-2`, the Ki on Cannabinoid receptor 1 [1] and at Cannabinoid receptor 2 [5] was > 10000 nM throughout.
On to `CCCC(C)(C)c1ccc2c(c1)OC(C)(C)c1ccc(C(=O)OC)cc1-2`, for which the inhibitory constant (Ki) at Cannabinoid receptor 1 [1] is > 10000 nM; on Cannabinoid receptor 2 [5] it was 611 nM. Moreover, the Ratio in experiment [3] is > 16.4.
The matching figures for `CCCCCCC(C)(C)c1cc(O)c2c(c1)OC(C)(C)c1ccc(C(=O)OC)cc1-2`: 14 nM, 3.8 nM and 3.7.
On the same counts, the results for `CCCCCCC(C)(C)c1ccc2c(c1)OC(C)(C)c1ccc(C(=O)OC)cc1-2` are 558 nM, 276 nM and 2.
On the same counts, the results for `CCCCCCC(C)(C)c1cc(OC)c2c(c1)OC(C)(C)c1ccc(C(=O)OC)cc1-2` are > 10000 nM, 529 nM and > 18.9.
Regarding `CCCCCCC(C)(C)c1ccc2c(c1)OC(C)(C)c1ccc(C)cc1-2`, the Ki at Cannabinoid receptor 1 [1] was 434 nM; on Cannabinoid receptor 2 [5], 167 nM. The Ratio in experiment [3] turned out to be 2.6.
`CCCC(C)(C)c1ccc(-c2cc(C)ccc2C(C)C)c(O)c1`: the Ki at Cannabinoid receptor 1 [1] turned out to be 875 nM. Besides, the Ratio in experiment [3] is 7.7.
`CCCCCCC(C)(C)c1ccc(-c2cc(C)ccc2C(C)C)c(O)c1` yielded a Ki on Cannabinoid receptor 1 [1] of 33 nM. For the same compound, the Ratio in experiment [3] is 10.

The values are drawn from ChEMBL document CHEMBL1133684, “Novel cannabinol probes for CB1 and CB2 cannabinoid receptors” (J Med Chem, 2000).
